Reference: ChEMBL document CHEMBL1122677, “Ring-substituted 1,2-dialkylated 1,2-bis(hydroxyphenyl)ethanes. 3. Synthesis, estrogen receptor binding affinity, and evaluation of antiestrogenic and mammary tumor inhibiting activity of 2,2'-disubstituted butestrols and 6,6'-disubstituted metabutestrols” (1984)

Legend:
[1] = target: T1, Estrogen receptor (Mus musculus) (UniProt O08537+P19785); assay: (§1) Uterotrophic effect in mice at 10 ug; format: functional, tissue-based; parameters: unit not given here; conditions: Uterus
T1 sequence (O08537 whole entry, looked up): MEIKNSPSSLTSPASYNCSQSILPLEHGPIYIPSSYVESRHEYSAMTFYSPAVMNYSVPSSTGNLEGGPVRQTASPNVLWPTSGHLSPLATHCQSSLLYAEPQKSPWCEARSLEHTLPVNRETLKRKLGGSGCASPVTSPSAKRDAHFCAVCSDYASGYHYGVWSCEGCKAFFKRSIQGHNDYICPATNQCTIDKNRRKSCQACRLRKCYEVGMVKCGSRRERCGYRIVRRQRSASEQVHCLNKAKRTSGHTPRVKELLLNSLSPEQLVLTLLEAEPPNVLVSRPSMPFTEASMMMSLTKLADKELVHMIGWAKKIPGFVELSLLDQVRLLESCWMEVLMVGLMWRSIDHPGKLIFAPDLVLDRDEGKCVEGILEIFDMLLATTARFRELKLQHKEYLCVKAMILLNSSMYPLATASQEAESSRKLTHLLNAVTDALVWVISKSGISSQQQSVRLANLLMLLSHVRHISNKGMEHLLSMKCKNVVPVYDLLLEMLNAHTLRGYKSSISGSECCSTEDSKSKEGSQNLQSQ
T1 sequence (P19785 whole entry, looked up): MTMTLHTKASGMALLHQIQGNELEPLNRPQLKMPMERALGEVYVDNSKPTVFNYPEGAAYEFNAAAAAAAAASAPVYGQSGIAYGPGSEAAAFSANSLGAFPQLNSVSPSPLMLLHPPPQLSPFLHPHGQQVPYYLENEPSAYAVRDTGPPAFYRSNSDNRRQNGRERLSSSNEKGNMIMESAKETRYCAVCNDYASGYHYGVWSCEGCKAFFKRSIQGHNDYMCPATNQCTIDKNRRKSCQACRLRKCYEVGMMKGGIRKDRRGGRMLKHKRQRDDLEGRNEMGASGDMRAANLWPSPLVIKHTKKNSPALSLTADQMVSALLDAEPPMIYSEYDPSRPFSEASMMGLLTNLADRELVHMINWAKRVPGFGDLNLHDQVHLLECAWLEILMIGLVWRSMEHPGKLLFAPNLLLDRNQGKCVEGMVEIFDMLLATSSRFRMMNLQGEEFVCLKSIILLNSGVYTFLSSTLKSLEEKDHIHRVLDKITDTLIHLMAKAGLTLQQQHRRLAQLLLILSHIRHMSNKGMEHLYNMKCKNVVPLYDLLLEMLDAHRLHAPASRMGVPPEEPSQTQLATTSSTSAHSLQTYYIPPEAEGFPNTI
Method in brief: (§2)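 Immature female NMRI mice, 20 days old (14.5 ± 1.2 g), in groups of 10, injected sc daily for 3 days with test compound in 0.1 mL olive oil. Uteri were removed 24 h after the last injection, Bouin-fixed, washed, dried and weighed. Groups were compared by Wilcoxon–Mann–Whitney U test.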

[2] = target: T1, Estrogen receptor (Mus musculus); assay: Uterotrophic effect in mice at 100 ug; format: functional, tissue-based; conditions: Uterus; method in brief: as §2
[3] = target: T1, Estrogen receptor (Mus musculus); assay: (§3) Uterotrophic effect in mice at 1 ug; format: functional, tissue-based; parameters: unit not given here; conditions: Uterus; method in brief: as §2
[4] = target: T1, Estrogen receptor (Mus musculus); assay: (§4) Uterotrophic effect in mice at 0 ug; format: functional, tissue-based; parameters: unit not given here; conditions: Uterus; method in brief: as §2
[5] = target: Estrogen receptor (Bos taurus) (UniProt Q9XSB5+P49884); assay: Displacement of [3H]-estradiol from calf uterine estrogen receptor; format: protein assay
Method in brief: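 Calf uterine cytosol incubated with [³H]estradiol and competitor at six concentrations, 4 °C for 16 h. Dextran-coated charcoal stopped incubation; supernatant radioactivity counted after centrifugation. Percent bound plotted vs log concentration; the molar concentrations of estradiol and test compound halving radioligand binding were read off and expressed as relative binding affinity.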

Rattus norvegicus [6] = species: Rattus norvegicus; assay: Percent partial remission in DMBA-induced hormone dependent mammary carcinoma in rats at 5 mg dose; format: functional
Method in brief: (§5)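 DMBA-induced, hormone-dependent mammary adenocarcinoma in SD rats. Dose is per kg body weight and day, given once daily Monday–Thursday and doubled on Friday. Initial tumors were counted at the start and new tumors during the test. Tumors were scored as complete remission (not palpable), partial remission (≥50% size reduction), no change or progression. Tumor area and body weight change were recorded.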

Rattus norvegicus [7] = species: Rattus norvegicus; assay: Percent progressive tumors in DMBA-induced hormone dependent mammary carcinoma in rats at 2 mg dose; format: functional; method in brief: as §5
[8] = target: T1, Estrogen receptor (Mus musculus); assay: Uterotrophic effect in mice at 10 ug (alpha=0.01); format: functional, tissue-based; conditions: Uterus; method in brief: as §2
Rattus norvegicus [9] = species: Rattus norvegicus; assay: Percent complete remission in DMBA-induced hormone dependent mammary carcinoma in rats at 5 mg dose; format: functional; method in brief: as §5
[10] = target: T1, Estrogen receptor (Mus musculus); assay: Antiuterotrophic effect in mice at 0 ug; format: functional
Method in brief: (§6)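 Antiestrogenic read-out: inhibition of estrone-stimulated uterine growth in immature female NMRI mice, 20 days old, in groups of 10. Test compound in 0.1 mL olive oil was given sc daily for 3 days. Uteri were taken 24 h after the last dose, fixed in Bouin's solution, washed, dried and weighed.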

Rattus norvegicus [11] = species: Rattus norvegicus; assay: Initial tumor number of DMBA-induced hormone dependent mammary carcinoma in rats prior to 2 mg dose; format: functional; method in brief: as §5
[12] = target: T1, Estrogen receptor (Mus musculus); assay: Antiuterotrophic effect in mice at 5 ug; format: functional; parameters: unit not given here; method in brief: as §6
[13] = target: T1, Estrogen receptor (Mus musculus); assay: Antiuterotrophic effect in mice at 50 ug; format: functional; parameters: unit not given here; method in brief: as §6
Rattus norvegicus [14] = species: Rattus norvegicus; assay: Percent change in total tumor area of DMBA-induced hormone dependent mammary carcinoma in rats at 2 mg dose (alpha <0.05); format: functional; method in brief: as §5
[15] = target: T1, Estrogen receptor (Mus musculus); assay: Uterotrophic effect in mice at 1 ug (alpha=0.01); format: functional, tissue-based; conditions: Uterus; method in brief: as §2
Rattus norvegicus [16] = species: Rattus norvegicus; assay: Percent change in total tumor area of DMBA-induced hormone dependent mammary carcinoma in rats at 5 mg dose (alpha <0.05)
Rattus norvegicus [17] = species: Rattus norvegicus; assay: Percent progressive tumors in DMBA-induced hormone dependent mammary carcinoma in rats at 5 mg dose; format: functional; method in brief: as §5
[18] = target: T1, Estrogen receptor (Mus musculus); assay: Percent inhibition of uterotrophic effect in mice at 500 ug; format: functional; method in brief: as §6
[19] = target: T1, Estrogen receptor (Mus musculus); assay: Percent inhibition of uterotrophic effect in mice at 50 ug; format: functional; method in brief: as §6
Rattus norvegicus [20] = species: Rattus norvegicus; assay: Percent complete remission in DMBA-induced hormone dependent mammary carcinoma in rats at 2 mg dose; format: functional; method in brief: as §5
[21] = target: T1, Estrogen receptor (Mus musculus); assay: Antiuterotrophic effect in mice at 500 ug; format: functional; parameters: unit not given here; method in brief: as §6
Rattus norvegicus [22] = species: Rattus norvegicus; assay: Percent unchanged tumors in DMBA-induced hormone dependent mammary carcinoma in rats at 5 mg dose; format: functional; method in brief: as §5
Rattus norvegicus [23] = species: Rattus norvegicus; assay: Percent change in body weight in rats at 2 mg; format: functional; method in brief: as §5
Rattus norvegicus [24] = species: Rattus norvegicus; assay: Final tumor number of DMBA-induced hormone dependent mammary carcinoma in rats after 5 mg dose; format: functional; method in brief: as §5
Rattus norvegicus [25] = species: Rattus norvegicus; assay: Percent change in body weight in rats at 5 mg; format: functional; method in brief: as §5
[26] = target: T1, Estrogen receptor (Mus musculus); assay: Percent inhibition of uterotrophic effect in mice at 5 ug; format: functional; method in brief: as §6
Rattus norvegicus [27] = species: Rattus norvegicus; assay: Initial tumor number of DMBA-induced hormone dependent mammary carcinoma in rats prior to 5 mg dose; format: functional; method in brief: as §5
Rattus norvegicus [28] = species: Rattus norvegicus; assay: Percent unchanged tumors in DMBA-induced hormone dependent mammary carcinoma in rats at 2 mg dose; format: functional; method in brief: as §5
Rattus norvegicus [29] = species: Rattus norvegicus; assay: Percent partial remission in DMBA-induced hormone dependent mammary carcinoma in rats at 2 mg dose; format: functional; method in brief: as §5
Rattus norvegicus [30] = species: Rattus norvegicus; assay: Final tumor number of DMBA-induced hormone dependent mammary carcinoma in rats after 2 mg dose; format: functional; method in brief: as §5
[31] = target: T1, Estrogen receptor (Mus musculus); assay: Uterotrophic effect in mice at 1000 ug; format: functional, tissue-based; conditions: Uterus; method in brief: as §2
[32] = target: T1, Estrogen receptor (Mus musculus); assay: as §4; format: functional, tissue-based; conditions: Uterus; method in brief: as §2
[33] = target: T1, Estrogen receptor (Mus musculus); assay: Anti-estrogenic activity in mice at 50 ug; format: functional; method in brief: as §6
[34] = target: T1, Estrogen receptor (Mus musculus); assay: Uterotrophic effect in mice at 0.1 ug; format: functional, tissue-based; conditions: Uterus; method in brief: as §2
[35] = target: T1, Estrogen receptor (Mus musculus); assay: Anti-estrogenic activity in mice at 0 ug; format: functional; method in brief: as §6
[36] = target: T1, Estrogen receptor (Mus musculus); assay: Anti-estrogenic activity in mice at 500 ug; format: functional; method in brief: as §6
[37] = target: T1, Estrogen receptor (Mus musculus); assay: as §3; format: functional, tissue-based; conditions: Uterus; method in brief: as §2
[38] = target: T1, Estrogen receptor (Mus musculus); assay: as §1; format: functional, tissue-based; conditions: Uterus; method in brief: as §2
[39] = target: T1, Estrogen receptor (Mus musculus); assay: Uterotrophic effect in mice at 100 ug (alpha =0.01); format: functional, tissue-based; conditions: Uterus; method in brief: as §2
[40] = target: T1, Estrogen receptor (Mus musculus); assay: Uterotrophic effect in mice at 10 ug (alpha =0.01); format: functional, tissue-based; conditions: Uterus; method in brief: as §2
[41] = target: T1, Estrogen receptor (Mus musculus); assay: Uterotrophic effect in mice at 1 ug (alpha =0.01); format: functional, tissue-based; conditions: Uterus; method in brief: as §2

SMILES	Effect [1]	Effect [2]	Effect [3]	Effect [4]	relative binding affinity (RBA) [5]	Effect [10]	Effect [12]	Effect [13]	inhibition [18] [%]	inhibition [19] [%]	Effect [21]	inhibition [26] [%]	Effect [31]	further results
CCc1cc(O)ccc1C(C)C(C)c1ccc(O)cc1CC (centres undefined)	45.2	47	38.8	12.5	12									
CC(c1cc(O)ccc1O)C(C)c1cc(O)ccc1O (centres undefined)					0.01									
Cc1ccc(O)cc1C(C)C(C)c1cc(O)ccc1C (centres undefined)		12.5			5.2	14.4	45.4	40.6	35	20	35.6	5	17.4	Tumors (Rattus norvegicus [6]): 4%; Tumors (Rattus norvegicus [7]): 56%; Effect [8]: 14.2; Tumors (Rattus norvegicus [9]): 15%; No. of tumors (Rattus norvegicus [11]): 23; Tumor area (Rattus norvegicus [14]): 245; Effect [15]: 13.7; Tumor area (Rattus norvegicus [16]): 283; Tumors (Rattus norvegicus [17]): 56%; Tumors (Rattus norvegicus [20]): 11%; Tumors (Rattus norvegicus [22]): 25%; Body weight (Rattus norvegicus [23]): 1.5; No. of tumors (Rattus norvegicus [24]): 23; Body weight (Rattus norvegicus [25]): 1.1; No. of tumors (Rattus norvegicus [27]): 25; Tumors (Rattus norvegicus [28]): 29%; Tumors (Rattus norvegicus [29]): 4%; No. of tumors (Rattus norvegicus [30]): 25; Effect [32]: 11.1
CC(c1ccc(O)cc1)C(C)c1ccc(O)cc1 (centres undefined)		42.2			12		43.3		28	26		12	34.8	Effect [33]: 38.7; Effect [34]: 17.7; Effect [35]: 14.4; Effect [36]: 37.8; Effect [37]: 22.6; Effect [38]: 28; Effect [32]: 11.8
CC(c1ccc(O)cc1Cl)C(C)c1ccc(O)cc1Cl (centres undefined)	40.7		41.6	11.8	4.5									
CC(c1cc(O)ccc1Cl)C(C)c1cc(O)ccc1Cl (centres undefined)		41.8			1.7	14.4	40.1	39.3	30	24	37.2	21		Effect [37]: 13; Effect [38]: 26.5; Effect [32]: 11.1
CC(c1ccc(O)cc1F)C(C)c1ccc(O)cc1F (centres undefined)	51.4		50.2	11.8	15									
Cc1cc(O)ccc1C(C)C(C)c1ccc(O)cc1C (centres undefined)				11.8	29									Effect [34]: 29.2; Effect [37]: 36.5; Effect [38]: 39.4
CC(c1cccc(O)c1)C(C)c1cccc(O)c1 (centres undefined)				11.9	1	14.4	43	39		25	36.5	13	13.1	Effect [39]: 12.6; Effect [40]: 12.4; Effect [41]: 11.7
CC(c1ccc(O)cc1O)C(C)c1ccc(O)cc1O (centres undefined)	20.3	26.2	15.4	12.5	2.1	14.4	50.6	39.1	26	25	38.7		34.6	
CC(c1ccc(O)cc1Br)C(C)c1ccc(O)cc1Br (centres undefined)					3.4									
